# Activity calls are given as the source filed them. No cut-off for these calls is given here.
# Key:
# [1] = target: T1, Melatonin receptor type 1B (Homo sapiens) (UniProt P49286); assay: Agonist activity at human MT2 receptor expressed in HEK293 cells at 1 mM after 24 hrs by Fluo-8 dye-based calcium assay relative to control; format: functional, cell-based
# T1 sequence (whole entry): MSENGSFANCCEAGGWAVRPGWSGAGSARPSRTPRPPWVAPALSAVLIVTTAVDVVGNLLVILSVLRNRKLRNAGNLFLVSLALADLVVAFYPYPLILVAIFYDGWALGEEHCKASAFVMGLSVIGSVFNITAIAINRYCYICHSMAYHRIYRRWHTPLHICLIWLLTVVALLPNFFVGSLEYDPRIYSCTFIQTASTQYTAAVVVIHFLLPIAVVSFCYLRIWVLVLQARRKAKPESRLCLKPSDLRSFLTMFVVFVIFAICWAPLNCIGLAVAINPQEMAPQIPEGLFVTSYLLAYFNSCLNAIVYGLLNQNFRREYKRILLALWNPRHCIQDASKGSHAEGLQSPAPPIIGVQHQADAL
# In short: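 Fluo-8 calcium assay in HEK293 cells stably expressing human MT1 or MT2, seeded 4×10^4/well and incubated 24 h. Compounds tested at 1.00 mM, agomelatine positive control at 3.33 µM; fluorescence at ex 485/em 525 nm. Agonism expressed as mean ± SD, n = 3.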
# [2] = target: Melatonin receptor type 1A (Homo sapiens, UniProt P48039); assay: Agonist activity at human MT1 receptor expressed in HEK293 cells after 24 hrs by Fluo-8 dye-based calcium assay; format: functional, cell-based
# In short: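 Fluo-8 calcium flux in HEK293 cells stably expressing human MT1 or MT2, grown in DMEM + 10% FBS at 37 °C, seeded 4×10^4/well and incubated 24 h. Compounds in DMSO/HBSS at several concentrations; fluorescence read at room temperature (ex 485, em 525 nm). Triplicate wells, three independent experiments; EC50 by nonlinear regression.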
# Mus musculus [3] = assay: Toxicity in Kunming mouse assessed as effect in spontaneous locomotor activity by measuring total number of line crosses at 10 to 40 mg/kg, po by open field test; format: organism-based; conditions: in vivo
# In short: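 Male Kunming mice, 18–20 g, group-housed at 22 ± 2 °C on 12 h light/dark, given oral doses of 10, 20 or 40 mg/kg before behavioural testing. Each animal placed in the centre of a black open-field box (24 × 24 × 40 cm) for 30 s adaptation, then explored freely for 6 min. Line crossings and distance recorded. Mean ± SEM, n = 10.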
# Mus musculus [4] = assay: Effect on 5-hydroxytryptamine level in Kunming mouse hypothalamus at 40 mg/kg, po treated for 7 days by HPLC-ECD analysis; format: functional, organism-based
# In short: (§1)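 Male Kunming mice (18–20 g) given vehicle or 40 mg/kg for 7 days, then killed by cervical dislocation. Frontal cortex, hippocampus, striatum, hypothalamus and thalamus dissected on ice, homogenized in ice-cold 0.2 M perchloric acid with 0.1 mM EDTA, centrifuged 15,000 rpm, 20 min, 4 °C. Supernatant analysed by HPLC-ECD at +0.50 V; phosphate/octanesulfonate mobile phase pH 3.0 with 12% methanol. Levels in ng/g, mean ± SEM.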
# Mus musculus [5] = assay: Increase in 5-hydroxyindole-3-acetic acid level in Kunming mouse frontal cortex at 40 mg/kg, po treated for 7 days by HPLC-ECD analysis; format: functional, organism-based; in short: as §1
# Mus musculus [6] = assay: Increase in ratio of 5-hydroxyindole-3-acetic acid to 5-hydroxytryptamine level in Kunming mouse hippocampus at 40 mg/kg, po treated for 7 days by HPLC-ECD analysis; format: functional, organism-based; in short: as §1
# Mus musculus [7] = assay: Increase in 3,4-dihydroxyphenylacetic acid level in Kunming mouse hypothalamus at 40 mg/kg, po treated for 7 days by HPLC-ECD analysis; format: functional, organism-based; in short: as §1
# [8] = Retention time of the compound by UPLC-IT-TOF-MS analysis; format: physicochemical
# In short: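 Retention on C18 column (100 × 2.1 mm, 1.8 µm) at 30 °C; mobile phase A 0.05% formic acid in water, B 0.05% formic acid in acetonitrile, 0.2 mL/min, linear 5–100% B over 0–18.0 min; IT-TOF-MS detection in positive and negative modes.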
# [9] = Drug metabolism in Sprague-Dawley rat feces assessed as (2S,3S,4S,5R,6S)-3,4,5-trihydroxy-6-(5-(1-hydroxyallyl)-5'-(1-hydroxypropyl)-2'-((2S,3R,4S,5S,6R)-3,4,5-trihydroxy-6-(hydroxymethyl)tetrahydro-2H-pyran-2-yloxy)biphenyl-2-yloxy)tetrahydro-2H-pyran-2-carboxylic acid formation at 100 mg/kg, po by UPLC-IT-TOF-MS analysis; format: ADME, organism-based; conditions: in vivo
# In short: (§2)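 Rats (n = 6) housed in metabolic cages received 100.0 mg/kg orally; controls received 0.5% CMC-Na. Plasma, urine and faeces were collected and analyzed by LC-IT-TOF-MS on a C18 column at 30 °C. Gradient 5–100% acetonitrile with 0.05% formic acid over 18 min at 0.2 mL/min; positive and negative ion MS/MS.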
# [10] = Drug metabolism in Sprague-Dawley rat plasma assessed as 5'-(1-hydroxyallyl)-5-(1-hydroxypropyl)-2'-((2S,3R,4S,5S,6R)-3,4,5-trihydroxy-6-(hydroxymethyl)tetrahydro-2H-pyran-2-yloxy)biphenyl-2-yl hydrogen sulfate formation at 100 mg/kg, po by UPLC-IT-TOF-MS analysis; format: ADME, organism-based; conditions: in vivo; in short: as §2
# [11] = Drug metabolism in Sprague-Dawley rat urine assessed as (2S,3S,4S,5R,6S)-6-(5'-allyl-5-(1-hydroxyallyl)-2'-((2S,3R,4S,5S,6R)-3,4,5-trihydroxy-6-(hydroxymethyl)tetrahydro-2H-pyran-2-yloxy)biphenyl-2-yloxy)-3,4,5-trihydroxytetrahydro-2H-pyran-2-carboxylic acid formation at 100 mg/kg, po by UPLC-IT-TOF-MS analysis; format: ADME, organism-based; conditions: in vivo
# In short: (§3)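 Male/unspecified SD rats (n = 6) housed individually in metabolic cages, dosed orally at 100.0 mg/kg; controls given 0.5% CMC-Na orally. Plasma, urine and faeces collected. LC-IT-TOF-MS on C18 column at 30 °C, formic acid (0.05%) water/acetonitrile gradient 5–100% B over 18 min, 0.2 mL/min; positive and negative ion modes with automatic MS/MS.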
# [12] = Drug metabolism in Sprague-Dawley rat plasma assessed as 1-(5'-allyl-2'-hydroxy-6-((2S,3R,4S,5S,6R)-3,4,5-trihydroxy-6-(hydroxymethyl)tetrahydro-2H-pyran-2-yloxy)biphenyl-3-yl)prop-2-en-1-one formation at 100 mg/kg, po by UPLC-IT-TOF-MS analysis; format: ADME, organism-based; conditions: in vivo; in short: as §2
# [13] = Drug metabolism in Sprague-Dawley rat urine assessed as 5,5'-bis(1-hydroxyallyl)biphenyl-2,2'-diol formation at 100 mg/kg, po by UPLC-IT-TOF-MS analysis; format: ADME, organism-based; conditions: in vivo; in short: as §3
# [14] = Drug level in Sprague-Dawley rat urine at 100 mg/kg, po by UPLC-IT-TOF-MS analysis; format: ADME, organism-based; conditions: in vivo; in short: as §2
# [15] = Drug metabolism in Sprague-Dawley rat plasma assessed as 5,5'-diallyl-2'-hydroxybiphenyl-2-yl hydrogen sulfate formation at 100 mg/kg, po by UPLC-IT-TOF-MS analysis; format: ADME, organism-based; conditions: in vivo; in short: as §3
# [16] = Drug metabolism in Sprague-Dawley rat urine assessed as 5,5'-diallylbiphenyl-2,2'-diol formation at 100 mg/kg, po by UPLC-IT-TOF-MS analysis; format: ADME, organism-based; conditions: in vivo; in short: as §3
# [17] = Drug metabolism in Sprague-Dawley rat feces assessed as 5,5'-diallylbiphenyl-2,2'-diol formation at 100 mg/kg, po by UPLC-IT-TOF-MS analysis; format: ADME, organism-based; conditions: in vivo; in short: as §2
# Chain of Melatonin receptor type 1A (P48039 whole entry): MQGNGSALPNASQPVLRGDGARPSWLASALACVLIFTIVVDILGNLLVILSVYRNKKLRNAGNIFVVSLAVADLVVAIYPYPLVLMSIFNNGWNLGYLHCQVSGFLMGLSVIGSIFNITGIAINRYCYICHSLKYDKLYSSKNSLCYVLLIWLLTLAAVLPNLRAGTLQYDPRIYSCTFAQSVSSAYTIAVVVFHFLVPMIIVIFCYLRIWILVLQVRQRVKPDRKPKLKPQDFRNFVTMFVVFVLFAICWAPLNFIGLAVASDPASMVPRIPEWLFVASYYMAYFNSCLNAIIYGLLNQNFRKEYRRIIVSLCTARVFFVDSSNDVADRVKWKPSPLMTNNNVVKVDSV
structure (smiles),measurement,setting,value
C=CCc1ccc(O)c(-c2cc(CC=C)ccc2O[C@@H]2O[C@H](CO)[C@@H](O)[C@H](O)[C@H]2O)c1,Activity,[1],151%
same,EC50,[2],397 µM
same,Activity,Mus musculus [3],Non-Toxic
same,Activity,Mus musculus [4],inactive
same,Activity,Mus musculus [5],Active
same,Activity,Mus musculus [6],Active
same,Activity,Mus musculus [7],Active
same,Retention_time,[8],11.23 min
same,Drug metabolism,[9],Metabolite_Detected
same,Drug metabolism,[10],Metabolite_Notdetected
same,Drug metabolism,[11],Metabolite_Detected
same,Drug metabolism,[12],Metabolite_Notdetected
same,Drug metabolism,[13],Metabolite_Detected
same,Drug uptake,[14],Not Active
same,Drug metabolism,[15],Metabolite_Notdetected
same,Drug metabolism,[16],Metabolite_Detected
same,Drug metabolism,[17],Metabolite_Detected

# Reference: ChEMBL document CHEMBL4270555, “Synthesis and biological evaluation of magnolol derivatives as melatonergic receptor agonists with potential use in depression” (Eur J Med Chem, 2018)
